Experimental data as given in ChEMBL document CHEMBL2321826, “Synthesis and antibacterial evaluation of rhodanine-based 5-aryloxy pyrazoles against selected methicillin resistant and quinolone-resistant Staphylococcus aureus (MRSA and QRSA)” (Eur J Med Chem, 2013).
≈ marks a conversion by molar mass, not a printed value.

Columns and labels:
Assay type in all cases: functional
Staphylococcus aureus [1] = assay: Antibacterial activity against quinolone-resistant Staphylococcus aureus CCARM 3519 assessed as bacterial growth inhibition measured during 24 hrs incubation at 37 degC by two-fold serial dilution technique; settings: CCARM 3519, 24 h
Procedure, shortened: (§1)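 Clinical isolates grown to mid-log phase in Mueller-Hinton broth, diluted 1000-fold, inoculated at 10⁵ CFU/mL in MHB in 96-well microtiter plates. Two-fold serial dilutions gave final concentrations of […]. Oxacillin and norfloxacin were the positive controls. Growth was read as absorbance at 650 nm. MIC is the lowest concentration giving complete growth inhibition.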

Staphylococcus aureus [2] = assay: Antibacterial activity against methicillin-resistant Staphylococcus aureus CCARM 3167 assessed as bacterial growth inhibition measured during 24 hrs incubation at 37 degC by two-fold serial dilution technique; settings: CCARM 3167, 24 h; procedure, shortened: as §1
Staphylococcus aureus [3] = assay: Antibacterial activity against methicillin-resistant Staphylococcus aureus CCARM 3506 assessed as bacterial growth inhibition measured during 24 hrs incubation at 37 degC by two-fold serial dilution technique; settings: CCARM 3506, 24 h; procedure, shortened: as §1
Staphylococcus aureus [4] = assay: Antibacterial activity against quinolone-resistant Staphylococcus aureus CCARM 3505 assessed as bacterial growth inhibition measured during 24 hrs incubation at 37 degC by two-fold serial dilution technique; settings: CCARM 3505, 24 h; procedure, shortened: as §1

| SMILES | MIC (Staphylococcus aureus [1]) | MIC (Staphylococcus aureus [2]) | MIC (Staphylococcus aureus [3]) | MIC (Staphylococcus aureus [4]) |
| --- | --- | --- | --- | --- |
| Cc1nn(-c2ccccc2)c(Oc2c(Cl)cccc2Cl)c1/C=C1\SC(=S)N(CC(=O)O)C1=O | 32 µg/mL (≈ 61.5 µM) | 32 µg/mL (≈ 61.5 µM) | 32 µg/mL (≈ 61.5 µM) | 32 µg/mL (≈ 61.5 µM) |
| CCC(C)[C@@H](C(=O)O)N1C(=O)/C(=C/c2c(C)nn(-c3ccccc3)c2Oc2ccccc2C)SC1=S (some centres not stated) | 4 µg/mL (≈ 7.67 µM) | 2 µg/mL (≈ 3.83 µM) | 4 µg/mL (≈ 7.67 µM) | 4 µg/mL (≈ 7.67 µM) |
| COc1ccccc1Oc1c(/C=C2\SC(=S)N([C@H](C(=O)O)C(C)C)C2=O)c(C)nn1-c1ccccc1 | 16 µg/mL (≈ 30.6 µM) | 16 µg/mL (≈ 30.6 µM) | 16 µg/mL (≈ 30.6 µM) | 16 µg/mL (≈ 30.6 µM) |
| Cc1nn(-c2ccccc2)c(Oc2cccc(Cl)c2)c1/C=C1\SC(=S)N([C@H](C(=O)O)C(C)C)C1=O | 4 µg/mL (≈ 7.57 µM) | 4 µg/mL (≈ 7.57 µM) | 4 µg/mL (≈ 7.57 µM) | 8 µg/mL (≈ 15.1 µM) |
| Cc1nn(-c2ccccc2)c(Oc2ccc(Br)cc2)c1/C=C1\SC(=S)N([C@H](C(=O)O)C(C)C)C1=O | 4 µg/mL (≈ 6.99 µM) | 2 µg/mL (≈ 3.49 µM) | 4 µg/mL (≈ 6.99 µM) | 4 µg/mL (≈ 6.99 µM) |
| Cc1nn(-c2ccccc2)c(Cl)c1/C=C1\SC(=S)N([C@@H](CC(C)C)C(=O)O)C1=O | 32 µg/mL (≈ 71.1 µM) | 16 µg/mL (≈ 35.6 µM) | 32 µg/mL (≈ 71.1 µM) | 32 µg/mL (≈ 71.1 µM) |
| CCC(C)[C@@H](C(=O)O)N1C(=O)/C(=C/c2c(C)nn(-c3ccccc3)c2Oc2cccc(Cl)c2)SC1=S (some centres not stated) | 8 µg/mL (≈ 14.8 µM) | 4 µg/mL (≈ 7.38 µM) | 8 µg/mL (≈ 14.8 µM) | 8 µg/mL (≈ 14.8 µM) |
| Cc1nn(-c2ccccc2)c(Oc2cccc(Cl)c2)c1/C=C1\SC(=S)N(CC(=O)O)C1=O | 16 µg/mL (≈ 32.9 µM) | 16 µg/mL (≈ 32.9 µM) | 16 µg/mL (≈ 32.9 µM) | 8 µg/mL (≈ 16.5 µM) |
| CCC(C)[C@@H](C(=O)O)N1C(=O)/C(=C/c2c(C)nn(-c3ccccc3)c2Oc2ccc(OC)cc2)SC1=S (some centres not stated) | 4 µg/mL (≈ 7.44 µM) | 4 µg/mL (≈ 7.44 µM) | 4 µg/mL (≈ 7.44 µM) | 4 µg/mL (≈ 7.44 µM) |
| CCC(C)[C@@H](C(=O)O)N1C(=O)/C(=C/c2c(C)nn(-c3ccccc3)c2Oc2cccc(C)c2)SC1=S (some centres not stated) | 2 µg/mL (≈ 3.83 µM) | 2 µg/mL (≈ 3.83 µM) | 4 µg/mL (≈ 7.67 µM) | 4 µg/mL (≈ 7.67 µM) |
| CCC(C)[C@@H](C(=O)O)N1C(=O)/C(=C/c2c(C)nn(-c3ccccc3)c2Oc2ccc(C)cc2)SC1=S (some centres not stated) | 4 µg/mL (≈ 7.67 µM) | 2 µg/mL (≈ 3.83 µM) | 4 µg/mL (≈ 7.67 µM) | 4 µg/mL (≈ 7.67 µM) |
| Cc1cccc(Oc2c(/C=C3\SC(=S)N(CC(=O)O)C3=O)c(C)nn2-c2ccccc2)c1 | 16 µg/mL (≈ 34.4 µM) | 16 µg/mL (≈ 34.4 µM) | 16 µg/mL (≈ 34.4 µM) | 32 µg/mL (≈ 68.7 µM) |
| Cc1ccc(Oc2c(/C=C3\SC(=S)N([C@H](C(=O)O)C(C)C)C3=O)c(C)nn2-c2ccccc2)cc1 | 4 µg/mL (≈ 7.88 µM) | 4 µg/mL (≈ 7.88 µM) | 4 µg/mL (≈ 7.88 µM) | 4 µg/mL (≈ 7.88 µM) |
| Cc1nn(-c2ccccc2)c(Oc2ccccc2Cl)c1/C=C1\SC(=S)N([C@H](C(=O)O)C(C)C)C1=O | 4 µg/mL (≈ 7.57 µM) | 4 µg/mL (≈ 7.57 µM) | 4 µg/mL (≈ 7.57 µM) | 8 µg/mL (≈ 15.1 µM) |
| CCC(C)[C@@H](C(=O)O)N1C(=O)/C(=C/c2c(C)nn(-c3ccccc3)c2Oc2ccc3ccccc3c2)SC1=S (some centres not stated) | 2 µg/mL (≈ 3.59 µM) | 2 µg/mL (≈ 3.59 µM) | 2 µg/mL (≈ 3.59 µM) | 2 µg/mL (≈ 3.59 µM) |
| Cc1ccccc1Oc1c(/C=C2\SC(=S)N([C@H](C(=O)O)C(C)C)C2=O)c(C)nn1-c1ccccc1 | 8 µg/mL (≈ 15.8 µM) | 4 µg/mL (≈ 7.88 µM) | 8 µg/mL (≈ 15.8 µM) | 8 µg/mL (≈ 15.8 µM) |
| Cc1ccc(Oc2c(/C=C3\SC(=S)N(CC(=O)O)C3=O)c(C)nn2-c2ccccc2)cc1 | 32 µg/mL (≈ 68.7 µM) | 32 µg/mL (≈ 68.7 µM) | 32 µg/mL (≈ 68.7 µM) | 32 µg/mL (≈ 68.7 µM) |
| Cc1nn(-c2ccccc2)c(Oc2ccc(F)cc2)c1/C=C1\SC(=S)N([C@H](C(=O)O)C(C)C)C1=O | 8 µg/mL (≈ 15.6 µM) | 8 µg/mL (≈ 15.6 µM) | 8 µg/mL (≈ 15.6 µM) | 8 µg/mL (≈ 15.6 µM) |
| Cc1nn(-c2ccccc2)c(Cl)c1/C=C1\SC(=S)N([C@H](C(=O)O)C(C)C)C1=O | 32 µg/mL (≈ 73.4 µM) | 16 µg/mL (≈ 36.7 µM) | 32 µg/mL (≈ 73.4 µM) | 32 µg/mL (≈ 73.4 µM) |

| SMILES | MIC (Staphylococcus aureus [1]) | MIC (Staphylococcus aureus [2]) | MIC (Staphylococcus aureus [3]) | MIC (Staphylococcus aureus [4]) |
| --- | --- | --- | --- | --- |
| Cc1nn(-c2ccccc2)c(Oc2ccc(Cl)cc2)c1/C=C1\SC(=S)N(CC(=O)O)C1=O | 16 µg/mL (≈ 32.9 µM) | 16 µg/mL (≈ 32.9 µM) | 16 µg/mL (≈ 32.9 µM) | 16 µg/mL (≈ 32.9 µM) |
| CCC(C)[C@@H](C(=O)O)N1C(=O)/C(=C/c2c(C)nn(-c3ccccc3)c2Oc2ccccc2OC)SC1=S (some centres not stated) | 16 µg/mL (≈ 29.8 µM) | 16 µg/mL (≈ 29.8 µM) | 16 µg/mL (≈ 29.8 µM) | 16 µg/mL (≈ 29.8 µM) |
| CCC(C)[C@@H](C(=O)O)N1C(=O)/C(=C/c2c(C)nn(-c3ccccc3)c2Oc2ccccc2Cl)SC1=S (some centres not stated) | 4 µg/mL (≈ 7.38 µM) | 2 µg/mL (≈ 3.69 µM) | 4 µg/mL (≈ 7.38 µM) | 4 µg/mL (≈ 7.38 µM) |
| Cc1nn(-c2ccccc2)c(Oc2ccc(Cl)cc2)c1/C=C1\SC(=S)N([C@H](C(=O)O)C(C)C)C1=O | 4 µg/mL (≈ 7.57 µM) | 4 µg/mL (≈ 7.57 µM) | 4 µg/mL (≈ 7.57 µM) | 4 µg/mL (≈ 7.57 µM) |
| COc1ccc(Oc2c(/C=C3\SC(=S)N([C@H](C(=O)O)C(C)C)C3=O)c(C)nn2-c2ccccc2)cc1 | 8 µg/mL (≈ 15.3 µM) | 8 µg/mL (≈ 15.3 µM) | 8 µg/mL (≈ 15.3 µM) | 8 µg/mL (≈ 15.3 µM) |
| Cc1nn(-c2ccccc2)c(Oc2ccccc2Cl)c1/C=C1\SC(=S)N(CC(=O)O)C1=O | 16 µg/mL (≈ 32.9 µM) | 16 µg/mL (≈ 32.9 µM) | 16 µg/mL (≈ 32.9 µM) | 32 µg/mL (≈ 65.8 µM) |
| Cc1nn(-c2ccccc2)c(Oc2cccc(C(F)(F)F)c2)c1/C=C1\SC(=S)N(CC(=O)O)C1=O | 32 µg/mL (≈ 61.6 µM) | 16 µg/mL (≈ 30.8 µM) | 32 µg/mL (≈ 61.6 µM) | 32 µg/mL (≈ 61.6 µM) |
| CCC(C)[C@@H](C(=O)O)N1C(=O)/C(=C/c2c(C)nn(-c3ccccc3)c2Oc2ccccc2)SC1=S (some centres not stated) | 4 µg/mL (≈ 7.88 µM) | 4 µg/mL (≈ 7.88 µM) | 4 µg/mL (≈ 7.88 µM) | 8 µg/mL (≈ 15.8 µM) |
| Cc1ccc(Oc2c(/C=C3\SC(=S)N([C@H](C(=O)O)C(C)C)C3=O)c(C)nn2-c2ccccc2)c(C)c1 | 2 µg/mL (≈ 3.83 µM) | 2 µg/mL (≈ 3.83 µM) | 4 µg/mL (≈ 7.67 µM) | 4 µg/mL (≈ 7.67 µM) |
| COc1ccccc1Oc1c(/C=C2\SC(=S)N(CC(=O)O)C2=O)c(C)nn1-c1ccccc1 | > 64 µg/mL | > 64 µg/mL | > 64 µg/mL | > 64 µg/mL |
| Cc1nn(-c2ccccc2)c(Oc2ccccc2)c1/C=C1\SC(=S)N([C@H](C(=O)O)C(C)C)C1=O | 16 µg/mL (≈ 32.4 µM) | 16 µg/mL (≈ 32.4 µM) | 16 µg/mL (≈ 32.4 µM) | 16 µg/mL (≈ 32.4 µM) |
| Cc1ccc(Oc2c(/C=C3\SC(=S)N([C@@H](CC(C)C)C(=O)O)C3=O)c(C)nn2-c2ccccc2)c(C)c1 | 4 µg/mL (≈ 7.47 µM) | 4 µg/mL (≈ 7.47 µM) | 4 µg/mL (≈ 7.47 µM) | 4 µg/mL (≈ 7.47 µM) |
| Cc1nn(-c2ccccc2)c(Oc2ccc(Br)cc2)c1/C=C1\SC(=S)N(CC(=O)O)C1=O | 8 µg/mL (≈ 15.1 µM) | 8 µg/mL (≈ 15.1 µM) | 8 µg/mL (≈ 15.1 µM) | 16 µg/mL (≈ 30.2 µM) |
| Cc1nn(-c2ccccc2)c(Oc2ccc3ccccc3c2)c1/C=C1\SC(=S)N([C@H](C(=O)O)C(C)C)C1=O | 8 µg/mL (≈ 14.7 µM) | 4 µg/mL (≈ 7.36 µM) | 8 µg/mL (≈ 14.7 µM) | 8 µg/mL (≈ 14.7 µM) |
| Cc1nn(-c2ccccc2)c(Oc2ccc(Cl)cc2Cl)c1/C=C1\SC(=S)N(CC(=O)O)C1=O | 8 µg/mL (≈ 15.4 µM) | 4 µg/mL (≈ 7.69 µM) | 8 µg/mL (≈ 15.4 µM) | 8 µg/mL (≈ 15.4 µM) |
| Cc1ccccc1Oc1c(/C=C2\SC(=S)N(CC(=O)O)C2=O)c(C)nn1-c1ccccc1 | 32 µg/mL (≈ 68.7 µM) | 16 µg/mL (≈ 34.4 µM) | 32 µg/mL (≈ 68.7 µM) | 32 µg/mL (≈ 68.7 µM) |
| Cc1ccc(Oc2c(/C=C3\SC(=S)N(CC(=O)O)C3=O)c(C)nn2-c2ccccc2)c(C)c1 | 16 µg/mL (≈ 33.4 µM) | 8 µg/mL (≈ 16.7 µM) | 8 µg/mL (≈ 16.7 µM) | 16 µg/mL (≈ 33.4 µM) |
| Cc1nn(-c2ccccc2)c(Cl)c1/C=C1\SC(=S)N(CC(=O)O)C1=O | > 64 µg/mL | > 64 µg/mL | > 64 µg/mL | > 64 µg/mL |
| Cc1nn(-c2ccccc2)c(Oc2c(Cl)cccc2Cl)c1/C=C1\SC(=S)N([C@H](C(=O)O)C(C)C)C1=O | 16 µg/mL (≈ 28.4 µM) | 8 µg/mL (≈ 14.2 µM) | 16 µg/mL (≈ 28.4 µM) | 8 µg/mL (≈ 14.2 µM) |
